MDM2 E3 inh – blocks human Mdm2 ubiquitin ligase activity | Q00987 | cell-based MDM2 ubiquitination luciferase reporter, 2 h; 0 = plate control, 100 = twice control, blank-subtracted | signal enhancement, % at 5 µM | hit rate 0.11% among 210,000;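 active = signal enhancement of 30% or more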;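 note: luminescence tracks abundance of the self-degrading MDM2-luciferase fusion protein; higher signal means inhibition of MDM2 E3 ligase activity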
Target sequence (Q00987 whole entry, looked up, the tested form may be a part): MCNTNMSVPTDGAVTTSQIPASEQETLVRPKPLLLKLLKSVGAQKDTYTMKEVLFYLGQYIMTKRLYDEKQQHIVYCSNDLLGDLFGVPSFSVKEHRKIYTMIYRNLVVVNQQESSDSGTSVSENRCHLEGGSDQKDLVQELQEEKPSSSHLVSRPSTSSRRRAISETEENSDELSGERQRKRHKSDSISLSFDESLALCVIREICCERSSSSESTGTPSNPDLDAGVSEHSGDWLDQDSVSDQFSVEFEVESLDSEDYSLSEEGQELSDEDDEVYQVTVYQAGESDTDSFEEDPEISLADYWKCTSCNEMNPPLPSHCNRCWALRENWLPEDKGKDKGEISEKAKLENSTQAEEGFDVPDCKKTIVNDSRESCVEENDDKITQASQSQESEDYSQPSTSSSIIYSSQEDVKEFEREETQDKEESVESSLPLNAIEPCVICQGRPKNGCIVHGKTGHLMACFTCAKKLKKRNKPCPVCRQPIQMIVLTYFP
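Timing – 2 h compound exposure at 37 °C · Assay system – mammalian cells stably expressing self-ubiquitinating, self-degrading MDM2 E3–luciferase fusion · Amount – 2000 cells seeded into each well · Measure – % luminescence enhancement versus blank-corrected plate control mean · Measured by – SteadyLite luminescence, 15 min reagent step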
Hsp70 act – Hsp70 transcriptional activation, primary screen | HeLa Hsp70 promoter luciferase reporter, luminescence; scaled: vehicle 0, proteasome-inhibitor control 100% | activation, % at 10 µM | hit rate 0.04% among 200,000;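 active = activation above the mean across all tested compounds plus 3 SD, cutoff set per campaign, cut at about 5.5% in these data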;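 note: 100% = MG132 at 30 µM as the positive control and 0% = DMSO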
CHOP inh – CHOP inhibition in unfolded protein response | inhibition, % at 10 µM | hit rate 3.8% among 220,000 | CHO-K1 CHOP-promoter luciferase, tunicamycin-induced, 15-18 h;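 active = compounds that reduced the stress-induced luciferase reporter signal by more than about 70% of percent inhibition, limit read from the data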;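 note: 0% = tunicamycin plus vehicle and 100% = wells without tunicamycin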
S1P3 antagonist – antagonists of human S1P3 receptor | inhibition, % at 4.98 µM | hit rate 0.27% among 170,000 | AID 485 | Q99500 | CHO S1P3 NFAT-BLA reporter, FRET fluorescence, antagonist mode;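 active = inhibition above the plate cutoff, the mean inhibition of test wells on that plate plus 3 SD, cut at about 28% in these data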;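 note: cells challenged with S1P at its EC80 of 0.8 µM; blue over green emission ratio from cleaved BLA substrate after 4 h stimulation; 0% = S1P-stimulated wells and 100% = unstimulated DMSO-only wells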
Numbers without * were called inactive; nt = no result shown. Hits are enriched below; roughly 4% of the tested compounds scored in any of these assays.

SMILES	MDM2 E3 inh	Hsp70 act	CHOP inh	S1P3 antagonist
CCOc1ccc(NC(=O)Cn2cncc2-c2ccc([N+](=O)[O-])cc2)cc1	-17	0	66	-4
COc1ccc(-c2cnnc(N/N=C/c3ccc(O)c(O)c3)n2)cc1	-15	0	37	12
O=C(NNC(=O)c1cccc(S(=O)(=O)N2CCN(c3ccccc3)CC2)c1)c1ccc(Cl)cc1	-12	0	83*	-6
Cc1ccccc1Nc1ncnc2c1cnn2-c1ccccc1	-15	0	73*	17
Cc1cc2cc(C(c3nnnn3CC3CCCO3)N3CCCc4ccccc43)c(=O)[nH]c2cc1C (configuration not stated)	nt	0	41	-7
COc1ccc(/C=N/n2cnc3c([nH]c4ccc(F)cc43)c2=O)cc1CSc1ccccn1	0	nt	80*	-11
Cc1cccn2cc(CCNC(=O)c3cccs3)nc12	-8	nt	-5	5
CCOc1ccc(C(c2c(NC(=O)c3ccccc3)sc(C)c2C)N2CCN(CCO)CC2)cc1 (configuration not stated)	-3	0	83*	5
O=C(CCc1ccccc1)NC(c1cccs1)c1cc(Cl)c2cccnc2c1O (configuration not stated)	-13	-1	89*	-15
Cc1ccc(CSc2nnc(-c3ccc(NS(=O)(=O)c4ccccc4)cc3)o2)cc1	-11	0	71*	-15
CC(C)(C)NC(=O)C(c1ccc(F)cc1)N(Cc1ccccc1Cl)C(=O)c1ccn[nH]1 (configuration not stated)	-10	0	33	-22
O=c1cc(O)sc2ccccc12	-17	0	1	17
Cc1ccc2c(N)[nH]nc2n1	8	0	-25	-18
COc1cc(C(=O)NCCC(=O)NC2CCCCCCC2)cc(OC)c1OC	-7	0	6	-26
O=C1C(Cl)=C(Nc2ccc3cn[nH]c3c2)C(=O)c2ccccc21	nt	nt	107*	9
CN(C)c1nc(C(=O)O)nc(N2CCOCC2)n1	4	nt	1	-4
CCCc1cc2c(OC(=O)CC)c(-c3ccc(C(=O)OCC)o3)c(=O)oc2cc1OC	-10	0	36	-10
O=C(Nc1ccc(Cl)cc1)OCc1cn(-c2ccc(Cl)cc2)nn1	3	0	73*	nt
Cc1ccc(C(=O)N/C(N)=N/c2nc3ccccc3o2)cc1	-3	0	38	nt
CCn1c(/C=C/c2c(C)[nH]c3ccccc23)nc2ccccc2c1=O	-10	0	94*	-3
c1ccc(CNc2ncnc3scc(-c4cccs4)c23)nc1	-6	0	72*	4
c1ccc(Nc2cccc(Nc3ccccc3)n2)cc1	-16	0	24	nt
CCOC(=O)C1=C(CSCC(=O)OC)NC(=O)NC1c1cc(C)ccc1C (configuration not stated)	-18	0	16	nt
NC(=O)c1cc(Br)cc2c3c([nH]c12)CCCC3	-12	0	85*	-9
CCOC(=O)C1CCN(c2ccc(C(N)=O)cc2[N+](=O)[O-])CC1	-12	0	16	-3
SMILES	MDM2 E3 inh	Hsp70 act	CHOP inh	S1P3 antagonist
CCNC(=S)N/N=C/c1cn(Cc2ccccc2F)c2ccccc12	-8	0	77*	-10
O=S1(=O)N=C(Nc2ccc(S(=O)(=O)N3CCCCC3)cc2)c2ccccc21	-12	0	92*	-7
CN(C)CCCNc1ccc(-c2cc(Nc3cccc(Cl)c3)ncn2)cn1	7	nt	-40	nt
CCC(=O)OC1(C)C(=O)C2=COC(c3ccc(OC)cc3)=CC2=C(Br)C1=O (configuration not stated)	-3	nt	29	nt
COc1cc(-c2nc(CN(C)Cc3nnc(C)o3)c(C)o2)ccc1F	-2	0	-5	-11
O=C(/C(=N/N=C/c1ccc(O)c(O)c1O)c1ccccc1)c1ccccc1	nt	0	72*	-17
O=C(COc1cccc(Br)c1)N/N=C/C(=O)c1ccccc1	-15	0	80*	-8
CC(=O)Nc1ccc(Nc2cc(C)nc3c(-c4ccc(Cl)cc4)c(C)nn23)cc1	0	0	84*	0
COc1ccccc1-c1nnc2sc(COc3ccc(Cl)cc3Cl)nn12	-18	0	37	0
Cc1ccccc1N1C(=O)C(Cl)=C(N2CCCCCC2)C1=O	0	0	80*	6
CCc1ccc(-n2c(SCC(=O)c3ccc4c(c3)NC(=O)CO4)nc3ccccc3c2=O)cc1	-9	0	27	19
CS(=O)(=O)Nc1cccc(C(=O)CC2(O)C(=O)Nc3ccc(Br)cc32)c1 (configuration not stated)	-6	0	9	-13
CN=c1scc(-c2ccccc2F)n1/N=C/c1ccc[nH]1	-97	0	98*	-3
Cc1ccc(-n2c(C)cc(/C=C3\NC(=O)NC3=O)c2C)c(C)c1	-2	0	-20	13
CCCCOc1ccc(CNn2c(C)nc3ccccc3c2=O)cc1	-16	0	81*	-16
CCOc1ccc(C(=O)c2cc([N+](=O)[O-])ccc2Cl)cc1	-9	0	82*	nt
Oc1ccc(C[C@H]2CNC(=S)N2CCc2cc(C(F)(F)F)cc(C(F)(F)F)c2)cc1	nt	0	27	0
COc1ccccc1N1CCN(c2ccc(-c3ccccc3)nn2)CC1	-56	-1	79*	nt
O=c1[nH]c(Cn2nnc(-c3ccccc3)n2)nc2scc(-c3ccccc3)c12	-10	0	89*	9
Cc1ccc(S(=O)(=O)ON2C(=O)c3ccccc3C2=O)c(C)c1	10	0	94*	-9
Cc1cccc(OCc2n[nH]c(=S)n2Cc2ccccc2)c1	-11	0	51	-1
Nc1cc(-c2ccc(Br)cc2)nc2cc(-c3ccccc3)nn12	18	0	82*	-9
O=C(NCCCn1ccnc1)c1cccc(S(=O)(=O)NCc2ccccc2)c1	-6	0	-11	6
C[n+]1c2n(c3ccccc31)N=C(c1cc(C(C)(C)C)c(O)c(C(C)(C)C)c1)CS2	-43	0	73*	1
CCOC(=O)CN(C(=O)c1ccccc1[N+](=O)[O-])C(C)(C)C	-6	nt	-2	-11
CC1(C)CC2=C(CO1)C(=S)NC(c1ccccc1)N2CC1CCCO1 (configuration not stated)	-3	nt	3	15
O=C(c1ccco1)N1C(=O)c2cccc3c(S(=O)(=O)N4CCCC4)ccc1c23	-3	0	74*	5
COCCn1c(C)cc(C2=NNC(=Nc3ccccc3F)SC2)c1C	-21	0	70*	nt

Source: PubChem (several laboratories)
